Reference: ChEMBL document CHEMBL4043300, “2 H-1,2,3-Triazole-Based Dipeptidyl Nitriles: Potent, Selective, and Trypanocidal Rhodesain Inhibitors by Structure-Based Design” (J Med Chem, 2018)
Converted amounts (≈) assume the structure as drawn.

Columns and labels:
[1] = system: Trypanosoma brucei rhodesiense; test: Antitrypanosomal activity against bloodstream form of Trypanosoma brucei rhodesiense STIB 900 assessed as parasite growth inhibition after 72 hrs by Alamar blue assay; type: functional; conditions: STIB 900, 72 h
Method in brief: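 Standard 72 h growth-inhibition assay with STIB 900 bloodstream trypomastigotes and Alamar Blue read-out. Value is the mean of at least 2 measurements.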

[2] = system: Trypanosoma brucei rhodesiense; test: Antitrypanosomal activity against bloodstream form of Trypanosoma brucei rhodesiense STIB 900 assessed as parasite growth inhibition after 2 hrs by Alamar blue assay; type: functional; conditions: STIB 900, 2 h
Method in brief: (§1)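 Bloodstream STIB 900 trypomastigotes, 1x10⁴ per well, exposed to eleven 3-fold serial dilutions at 37 °C/5% CO₂ for the stated pulse time. Parasites were then pelleted and washed four times, and an aliquot was regrown 72 h drug-free in triplicate plates. Resazurin was added for 2–4 h, fluorescence read at ex 536/em 588 nm, and IC50 taken by linear regression of sigmoidal curves. Melarsoprol served as control.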

[3] = system: Trypanosoma brucei rhodesiense; test: Antitrypanosomal activity against bloodstream form of Trypanosoma brucei rhodesiense STIB 900 assessed as parasite growth inhibition after 6 hrs by Alamar blue assay; type: functional; conditions: STIB 900, 6 h; method in brief: as §1
[4] = system: Trypanosoma brucei rhodesiense; test: Antitrypanosomal activity against bloodstream form of Trypanosoma brucei rhodesiense STIB 900 assessed as parasite growth inhibition after 16 hrs by Alamar blue assay; type: functional; conditions: STIB 900, 16 h; method in brief: as §1
[5] = system: Trypanosoma brucei rhodesiense; test: Antitrypanosomal activity against bloodstream form of Trypanosoma brucei rhodesiense STIB 900 assessed as parasite growth inhibition after 24 hrs by Alamar blue assay; type: functional; conditions: STIB 900, 24 h; method in brief: as §1
[6] = system: Trypanosoma brucei rhodesiense; test: Antitrypanosomal activity against bloodstream form of Trypanosoma brucei rhodesiense STIB 900 assessed as parasite growth inhibition after 48 hrs by Alamar blue assay; type: functional; conditions: STIB 900, 48 h; method in brief: as §1
[7] = Solubility of the compound at pH 6.5 by LYSA; type: physicochemical; conditions: buffer
Method in brief: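 Lyophilization solubility assay at pH 6.5.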

Rhodesain = Rhodesain (Trypanosoma brucei rhodesiense, UniProt Q95PM0); test: Inhibition of Trypanosoma brucei rhodesiense rhodesain using Cbz-Phe-Arg-AMC as substrate by fluorimetric method
Method in brief: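 Fluorescence-based assay run at 25 °C in 50 mM sodium acetate pH 5.5 with 5 mM EDTA, 200 mM NaCl and 0.005% Brij35. IC50 values were converted to Ki with the Cheng-Prusoff equation. Values are the average of two measurements, each done in duplicate.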

Procathepsin L = Procathepsin L (Homo sapiens, UniProt P07711); test: Inhibition of human CatL using Cbz-Phe-Arg-AMC as substrate measured over 30 mins by fluorimetric method
Method in brief: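 Human cathepsin L in a fluorimetric assay in 50 mM Tris pH 6.5, 5 mM EDTA, 200 mM NaCl, 0.005% Brij35 at 25 °C. Ki was calculated from IC50 by Cheng-Prusoff. Value is the average of two measurements, each in duplicate.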

[8] = Selectivity index, ratio of Ki for human CatL to Ki for Trypanosoma brucei rhodesiense rhodesain
Method in brief: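 Ki(hCatL)/Ki(RD). Fluorimetric assays at 25 °C: RD in 50 mM sodium acetate pH 5.5; hCatL in 50 mM Tris pH 6.5; both buffers with 5 mM EDTA, 200 mM NaCl, 0.005% Brij35. Ki derived from IC50 by Cheng-Prusoff. Each value is the mean of two measurements, each done in duplicate.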

L6 = test: Cytotoxicity against rat L6 cells after 72 hrs by Alamar blue assay; type: cell-based; conditions: L6, 72 h
Method in brief: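 Rat skeletal myoblast L6 cells in an Alamar Blue growth-inhibition assay. Value is the mean of at least 2 measurements.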

[9] = Selectivity index, ratio of IC50 for rat L6 cells to IC50 for bloodstream form of Trypanosoma brucei rhodesiense STIB 900; type: toxicity; conditions: read-out: Ratio IC50
Method in brief: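 Ratio of L-6 rat skeletal myoblast IC50 to T. b. rhodesiense STIB 900 bloodstream trypomastigote IC50, both from Alamar Blue growth-inhibition assays. Each IC50 is the mean of at least 2 measurements.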

[10] = Octanol-water intrinsic distribution co-efficient, log D of the compound at 100 uM at pH 7.4 after 16 to 22 hrs by CAMDIS assay; type: physicochemical
Method in brief: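 Octanol/aqueous buffer (pH 7.4) intrinsic distribution coefficient measured in the CAMDIS carrier-mediated distribution system.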

[11] = system: Trypanosoma brucei rhodesiense; test: Antitrypanosomal activity against bloodstream form of Trypanosoma brucei rhodesiense STIB 900 infected in NMRI mouse assessed as reduction of parasitemia at 50 mg/kg, po administered for 3 consecutive days starting 1 day post infection measured at 24 hrs post last dose relative to control; type: functional; set-up: scale not given: the % may be the effect or the level left
Method in brief: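 Female mice infected with STIB900 were dosed orally at 50 mg/kg/day on three consecutive days, starting 1 day post-infection. Compound was in 100% DMSO diluted 10-fold in distilled water, given at 0.1 mL/10 g. Tail-blood parasitaemia was measured 24 h after the last dose versus 4 untreated infected controls. Values are means of 2 mice.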

[12] = Intrinsic clearance in human liver microsomes at 2 uM after 30 mins in presence of NADPH by LC-MS/MS method; type: ADME, microsome; conditions: read-out: CLH
[13] = Intrinsic clearance in mouse liver microsomes at 2 uM after 30 mins in presence of NADPH by LC-MS/MS method; type: ADME, microsome; conditions: read-out: CLH
[14] = Permeability of the compound after 15 hrs by PAMPA; type: physicochemical; conditions: read-out: permeability
Cytochrome P450 3A4 = Cytochrome P450 3A4 (Homo sapiens, UniProt P08684); test: Inhibition of CYP3A4 in human liver microsomes using DBF as substrate by fluorescence assay; type: ADME
Method in brief: (§2)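 Human liver microsomes with CYP-selective substrate metabolism reactions for 2C9, 2D6 and 3A4.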

Cytochrome P450 2D6 = Cytochrome P450 2D6 (Homo sapiens, UniProt P10635); test: Inhibition of CYP2D6 in human liver microsomes using AMMC as substrate by fluorescence assay; type: ADME; method in brief: as §2
Cytochrome P450 2C9 = Cytochrome P450 2C9 (Homo sapiens, UniProt P11712); test: Inhibition of CYP2C9 in human liver microsomes using MFC as substrate by fluorescence assay; type: ADME; method in brief: as §2
[15] = Half life in C57BL/6J mouse at 1.5 mg/kg, iv as bolus dose by LC-MS/MS analysis; type: ADME, organism-based; conditions: in vivo
Method in brief: (§3)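 Mice given single i.v. dose in N-methylpyrrolidinone / 40% (v/v) aqueous hydroxypropyl-γ-cyclodextrin (30/70 v/v). Blood into K₂EDTA at 5 min, 15 min, 30 min, 1, 2, 4, 8 h, sublingually or by terminal cardiac puncture under isoflurane. Plasma spun at 3000 × g, 5 min, 4 °C, stored at -20 °C. Plasma levels by LC–MS/MS; parameters by non-compartmental analysis.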

[16] = Clearance in C57BL/6J mouse at 1.5 mg/kg, iv as bolus dose by LC-MS/MS analysis; type: ADME, organism-based; conditions: in vivo; method in brief: as §3
[17] = Volume of distribution at steady state in C57BL/6J mouse at 1.5 mg/kg, iv as bolus dose by LC-MS/MS analysis; type: ADME, organism-based; conditions: in vivo, read-out: Vdss; method in brief: as §3
[18] = Unbound fraction in human plasma; type: ADME, cell-free

Sequence of Procathepsin L (P07711 whole entry): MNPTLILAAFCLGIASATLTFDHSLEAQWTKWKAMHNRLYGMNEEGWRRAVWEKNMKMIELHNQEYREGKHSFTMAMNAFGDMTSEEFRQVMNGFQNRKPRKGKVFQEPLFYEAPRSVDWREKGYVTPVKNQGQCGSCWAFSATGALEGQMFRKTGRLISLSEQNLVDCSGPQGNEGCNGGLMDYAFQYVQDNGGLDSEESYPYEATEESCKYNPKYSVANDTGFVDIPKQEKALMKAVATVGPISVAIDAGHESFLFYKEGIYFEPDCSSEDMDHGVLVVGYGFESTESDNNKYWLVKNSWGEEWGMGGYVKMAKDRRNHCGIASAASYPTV
Sequence of Rhodesain (Q95PM0 whole entry): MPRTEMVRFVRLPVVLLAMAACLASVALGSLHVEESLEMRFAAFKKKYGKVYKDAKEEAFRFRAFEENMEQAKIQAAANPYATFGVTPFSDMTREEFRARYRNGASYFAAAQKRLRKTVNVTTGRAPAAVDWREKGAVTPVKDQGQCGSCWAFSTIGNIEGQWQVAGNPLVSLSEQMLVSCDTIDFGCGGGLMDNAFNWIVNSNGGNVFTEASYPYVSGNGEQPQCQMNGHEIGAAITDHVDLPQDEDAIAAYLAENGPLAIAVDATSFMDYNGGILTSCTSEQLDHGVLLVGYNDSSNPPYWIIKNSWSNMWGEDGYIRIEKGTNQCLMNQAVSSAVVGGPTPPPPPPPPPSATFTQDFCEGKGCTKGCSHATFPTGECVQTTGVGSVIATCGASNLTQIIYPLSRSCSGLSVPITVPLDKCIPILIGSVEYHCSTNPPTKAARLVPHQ
Sequence of Cytochrome P450 2C9 (P11712 whole entry): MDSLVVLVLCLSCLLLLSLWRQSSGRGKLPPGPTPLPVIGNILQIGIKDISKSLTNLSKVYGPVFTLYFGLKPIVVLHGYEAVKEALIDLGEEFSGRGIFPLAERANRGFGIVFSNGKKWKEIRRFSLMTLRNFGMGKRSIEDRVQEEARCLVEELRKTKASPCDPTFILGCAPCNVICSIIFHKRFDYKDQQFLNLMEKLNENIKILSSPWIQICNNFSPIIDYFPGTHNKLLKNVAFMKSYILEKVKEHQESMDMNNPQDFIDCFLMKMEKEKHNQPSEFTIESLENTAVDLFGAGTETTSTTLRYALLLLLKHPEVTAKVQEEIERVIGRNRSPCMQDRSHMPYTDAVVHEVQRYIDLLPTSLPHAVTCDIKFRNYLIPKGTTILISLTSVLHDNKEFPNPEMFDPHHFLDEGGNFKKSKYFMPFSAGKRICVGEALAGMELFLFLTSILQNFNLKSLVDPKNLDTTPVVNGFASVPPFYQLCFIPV
Sequence of Cytochrome P450 2D6 (P10635 whole entry): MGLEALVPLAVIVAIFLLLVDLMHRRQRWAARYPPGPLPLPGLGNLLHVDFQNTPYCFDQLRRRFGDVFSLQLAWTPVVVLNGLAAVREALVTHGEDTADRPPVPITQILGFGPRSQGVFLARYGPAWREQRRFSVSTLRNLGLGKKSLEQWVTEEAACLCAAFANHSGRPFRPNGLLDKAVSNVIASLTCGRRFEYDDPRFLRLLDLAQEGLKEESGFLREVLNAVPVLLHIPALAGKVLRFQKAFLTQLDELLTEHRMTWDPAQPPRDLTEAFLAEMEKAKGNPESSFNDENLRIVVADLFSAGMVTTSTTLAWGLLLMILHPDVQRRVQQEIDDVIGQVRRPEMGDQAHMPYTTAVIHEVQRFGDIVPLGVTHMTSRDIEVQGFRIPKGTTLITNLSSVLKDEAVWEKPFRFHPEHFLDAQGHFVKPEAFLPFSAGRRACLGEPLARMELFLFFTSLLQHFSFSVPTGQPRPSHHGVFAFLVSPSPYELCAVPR
Sequence of Cytochrome P450 3A4 (P08684 whole entry): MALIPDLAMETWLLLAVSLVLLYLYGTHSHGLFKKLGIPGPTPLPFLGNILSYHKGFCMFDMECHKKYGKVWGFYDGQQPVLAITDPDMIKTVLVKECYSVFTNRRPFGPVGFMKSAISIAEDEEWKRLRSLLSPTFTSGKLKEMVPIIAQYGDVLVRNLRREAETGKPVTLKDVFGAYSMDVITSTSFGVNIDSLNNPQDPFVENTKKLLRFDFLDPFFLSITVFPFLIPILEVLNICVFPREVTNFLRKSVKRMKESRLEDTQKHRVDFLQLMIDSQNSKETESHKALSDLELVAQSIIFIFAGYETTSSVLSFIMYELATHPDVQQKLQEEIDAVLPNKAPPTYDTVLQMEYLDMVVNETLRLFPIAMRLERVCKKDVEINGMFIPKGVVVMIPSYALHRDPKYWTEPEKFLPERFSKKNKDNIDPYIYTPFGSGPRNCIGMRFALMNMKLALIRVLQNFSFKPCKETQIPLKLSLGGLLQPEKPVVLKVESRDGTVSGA

SMILES	IC50 [1]	solubility [7]	Ki (Rhodesain)	Ki (Procathepsin L)	Ratio Ki [8]	IC50 (L6)	selectivity ratio [9]	logD at 100 µM [10]	Activity [11]	microsomal CLint at 2 µM [12]	microsomal CLint at 2 µM [13]	Papp at 15 h [14]	half-life [15]	clearance [16]	Vd [17]	fraction unbound [18]	also measured
Nc1nc(N)nc(Nc2ccc([As]3SCC(CO)S3)cc2)n1 (stereo unspecified) [MELARSOPROL]	4 to 9 nM																IC50 [2]: > 180 nM; IC50 [3]: 99 nM; IC50 [4]: 86 nM; IC50 [5]: 44 nM; IC50 [6]: 26 nM
N#CC1(NC(=O)[C@H](Cc2ccc(OC(F)(F)F)c(Cl)c2)NC(=O)c2cnn(-c3ccccc3)n2)CC1	5 nM	< 0.3 µg/mL	2.9 nM	81.7 nM	28	17900 nM	3580										IC50 [2]: > 1000 nM; IC50 [3]: > 1000 nM; IC50 [4]: > 1000 nM; IC50 [5]: 556 nM; IC50 [6]: 462 nM
N#CC1(NC(=O)[C@H](Cc2ccc(OC(F)(F)F)c(Cl)c2)NC(=O)c2cnn(-c3ccncc3)n2)CC1	0.6 nM	5.2 µg/mL (≈ 10 µM)	16 nM	82 nM	5	> 10000 nM		3.69	43.3%								
N#CC1(NC(=O)[C@H](Cc2ccc(Cl)c(Cl)c2)NC(=O)c2cnn(C3COC3)n2)CC1	8 nM		33 nM	78 nM	2.4	> 100000 nM			45.3%								
N#CC1(NC(=O)[C@H](Cc2ccc(OC(F)(F)F)c(Cl)c2)NC(=O)c2cnn(-c3cccnc3)n2)CC1	1 nM	4.2 µg/mL (≈ 8.08 µM)	36 nM	353 nM	10	> 10000 nM		3.7		< 10 µL/min/mg	11 µL/min/mg	0.447 ×10⁻⁶ cm/s	0.94 h	22.6 mL/min/kg	0.8 L/kg	0.0395	IC50 (Cytochrome P450 3A4): 8000 nM; IC50 (Cytochrome P450 2D6): 2000 nM; IC50 (Cytochrome P450 2C9): 7000 nM
Cn1ncc(C(=O)N[C@@H](Cc2ccc(OC(F)(F)F)c(Cl)c2)C(=O)NC2(C#N)CC2)n1	40 nM	53 µg/mL (≈ 116 µM)	23 nM	15 nM	0.7	> 10000 nM		3.09	53.6%	< 10 µL/min/mg	< 10 µL/min/mg	0.12 ×10⁻⁶ cm/s	1.52 h	22.8 mL/min/kg	2.7 L/kg	0.226	IC50 (Cytochrome P450 3A4): > 50000 nM; IC50 (Cytochrome P450 2D6): 6000 nM; IC50 (Cytochrome P450 2C9): > 50000 nM
N#CC1(NC(=O)[C@H](Cc2ccc(Cl)c(Cl)c2)NC(=O)c2cnn(C3CC(F)(F)C3)n2)CC1	8 nM		18 nM	64 nM	3.6	54800 nM	6840		15.8%								
CC(C)n1ncc(C(=O)N[C@@H](Cc2ccc(OC(F)(F)F)c(Cl)c2)C(=O)NC2(C#N)CC2)n1	4 nM	4 µg/mL (≈ 8.25 µM)	18 nM	4 nM	0.2	> 10000 nM		4.61		11 µL/min/mg	26 µL/min/mg	0.138 ×10⁻⁶ cm/s	1.53 h	32.9 mL/min/kg	3 L/kg	0.0826	
N#CC1(NC(=O)[C@H](Cc2ccc(OC(F)(F)F)c(Cl)c2)NC(=O)c2cnn(C3COC3)n2)CC1	3 nM	4 µg/mL (≈ 8.02 µM)	31 nM	25 nM	0.8	96000 nM	32000	2.58	43.1%								
N#CC1(NC(=O)[C@H](Cc2ccc(OC(F)(F)F)c(Cl)c2)NC(=O)c2cnn(C3CCNC3)n2)CC1 (stereo partly specified)	0.2 nM	253 µg/mL (≈ 494 µM)	93 nM	14 nM	0.2	56000 nM	280000	1.33	0.4%								
